{
  "source": "ChEMBL document CHEMBL5576109",
  "about": "“Hydantoin derivative dimers as broad-spectrum antimicrobial agents against ESKAPE pathogens with enhanced killing rate and stability” (RSC Med Chem, 2024)",
  "key": {"Staphylococcus aureus [1]": {"test_system": "Staphylococcus aureus", "test": "Induction of morphological changes in Staphylococcus aureus ATCC 29213 assessed as cell collapse at 8 time of MIC for 6 hrs by scanning electron microscopy", "type": "functional, organism-based", "procedure,_shortened": "(§1)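 Mid-log cells exposed to compound for 6 h at 37 °C alongside untreated controls. Cells pelleted (3000 rpm, 15 min), washed four times in PBS, and fixed with 2.5% glutaraldehyde. Dehydrated through graded ethanol, critical-point dried and gold-coated, then imaged by SEM.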"}, "Staphylococcus aureus [2]": {"test_system": "Staphylococcus aureus", "test": "Induction of cytoplasmic membrane depolarization in Staphylococcus aureus ATCC 29213 assessed as increase in fluorescence intensity by DiSC3(5) staining based analysis", "type": "functional, organism-based", "procedure,_shortened": "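Mid-log cells washed in 5 mM HEPES/5 mM glucose and resuspended at 10^6 CFU/mL in glucose/HEPES/100 mM KCl (1:1:1). DiSC3(5) added and fluorescence (Ex 622 / Em 670 nm) followed for 30 min at 37 °C until minimal. Compound then added and the fluorescence rise recorded.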"}, "Staphylococcus aureus [3]": {"test_system": "Staphylococcus aureus", "test": "Induction of morphological changes in Staphylococcus aureus ATCC 29213 assessed as cellular inclusion leakage at 8 time of MIC for 6 hrs by scanning electron microscopy", "type": "functional, organism-based", "procedure,_shortened": "as §1"}, "Escherichia coli [4]": {"test_system": "Escherichia coli", "test": "Induction of morphological changes in Escherichia coli ATCC 25922 assessed as cell collapse at 8 time of MIC for 6 hrs by scanning electron microscopy", "type": "functional, organism-based", "procedure,_shortened": "as §1"}, "Klebsiella pneumoniae": {"test_system": "Klebsiella pneumoniae", "test": "Antibacterial activity against Klebsiella pneumoniae ATCC 10031 assessed as reduction bacterial growth after 16 hrs by TECAN SPARK microplate reader analysis", "type": "functional", "procedure,_shortened": "(§2)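 Single colony grown overnight in 4 mL TSB at 37 °C, diluted 100-fold and grown to mid-log phase. Compounds 2-fold serially diluted in TSB and mixed 1:1 with bacteria in TSB (1 × 10^6 CFU/mL). Incubated 16 h at 37 °C, then A600 read. MIC taken as the lowest concentration giving complete growth inhibition.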"}, "Escherichia coli [5]": {"test_system": "Escherichia coli", "test": "Induction of ROS generation in Escherichia coli ATCC 25922 assessed as fold increase in fluorescence intensity at 0.5 MIC concentration incubated for 30 mins by DCFH-DA staining based analysis", "type": "functional", "settings": "0.5 h", "procedure,_shortened": "(§3)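 Overnight 37 °C cultures washed three times and resuspended in PBS, diluted to OD600 0.1, and mixed with DCFH-DA (5 µM). Treated with a range of compound concentrations for 30 min at 37 °C in the dark. Fluorescence read at Ex 488 / Em 530 nm.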"}, "Staphylococcus aureus [6]": {"test_system": "Staphylococcus aureus", "test": "Bactericidal activity against Staphylococcus aureus ATCC 29213 assessed as inhibition of bacterial growth at 1 to 4 times of MIC measured within 1 hr mins by time-kill kinetics assay relative to control", "type": "functional", "procedure,_shortened": "(§4)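 Bacteria grown at 37 °C to mid-log phase and diluted to 1 × 10^6 CFU/mL. […] Mixtures diluted 10^2–10^4-fold and plated on TSB agar; colonies counted after 20 h at 37 °C.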"}, "Enterococcus faecalis": {"test_system": "Enterococcus faecalis", "test": "Antibacterial activity against Enterococcus faecalis ATCC 29212 assessed as reduction bacterial growth after 16 hrs by TECAN SPARK microplate reader analysis", "type": "functional", "procedure,_shortened": "as §2"}, "Staphylococcus aureus [7]": {"test_system": "Staphylococcus aureus", "test": "Antibacterial activity against Staphylococcus aureus ATCC 29213 assessed as inhibition of bacterial growth by measuring fold increase in MIC compound preincubated at 40 degree C for 1 hr followed by bacterial culture addition and measured after 16 to 18 hrs by TECAN SPARK microplate reader analysis", "type": "functional", "settings": "time 16-18 hrs"}, "Escherichia coli [8]": {"test_system": "Escherichia coli", "test": "Induction of morphological changes in Escherichia coli ATCC 25922 assessed as cell shrinkage at 8 time of MIC for 6 hrs by scanning electron microscopy", "type": "functional, organism-based", "procedure,_shortened": "as §1"}, "Escherichia coli [9]": {"test_system": "Escherichia coli", "test": "Antibacterial activity against Escherichia coli ATCC 25922 assessed as reduction bacterial growth after 16 hrs by TECAN SPARK microplate reader analysis", "type": "functional", "procedure,_shortened": "as §2"}, "Escherichia coli [10]": {"test_system": "Escherichia coli", "test": "Antibacterial activity against Escherichia coli ATCC 25922 assessed as inhibition of bacterial growth by measuring fold increase in MIC measured after 16 to 18 hrs in presence of KCl by TECAN SPARK microplate reader analysis", "type": "functional", "settings": "time 16-18 hrs", "procedure,_shortened": "(§5)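 Salt/serum stability. Exponential-phase bacteria incubated 16–18 h with compound in medium supplemented with 10 mM NaCl, 10 mM KCl, 10 mM MgCl2, 10% DMEM or 10% FBS. Stability judged from the change in MIC.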"}, "Pseudomonas aeruginosa": {"test_system": "Pseudomonas aeruginosa", "test": "Antibacterial activity against Pseudomonas aeruginosa CMCC 10104 assessed as reduction bacterial growth after 16 hrs by TECAN SPARK microplate reader analysis", "type": "functional", "procedure,_shortened": "as §2"}, "Escherichia coli [11]": {"test_system": "Escherichia coli", "test": "Drug resistance, ratio of MIC for Escherichia coli ATCC 25922 after 25 passages to MIC for Escherichia coli ATCC 25922 after initial exposure", "type": "functional", "procedure,_shortened": "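Serial passage resistance selection: after each broth MIC determination, bacteria from the 1/2 MIC well were withdrawn and diluted to 1 × 10^6 CFU/mL for the next MIC measurement. Repeated for 25 passages; MIC after passage 25 compared with the initial MIC.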"}, "Escherichia coli [12]": {"test_system": "Escherichia coli", "test": "Induction of ROS generation in Escherichia coli ATCC 25922 assessed as increase in fluorescence intensity incubated for 30 mins by DCFH-DA staining based analysis", "type": "functional, organism-based", "procedure,_shortened": "as §3"}, "Staphylococcus aureus [13]": {"test_system": "Staphylococcus aureus", "test": "Induction of ROS generation in Staphylococcus aureus ATCC 29213 assessed as increase in fluorescence intensity incubated for 30 mins by DCFH-DA staining based analysis", "type": "functional, organism-based", "procedure,_shortened": "as §3"}, "Escherichia coli [14]": {"test_system": "Escherichia coli", "test": "Antibacterial activity against Escherichia coli ATCC 25922 assessed as inhibition of bacterial growth by measuring fold increase in MIC measured after 16 to 18 hrs in presence of 10% FBS by TECAN SPARK microplate reader analysis", "type": "functional", "settings": "time 16-18 hrs", "procedure,_shortened": "as §5"}, "Escherichia coli [15]": {"test_system": "Escherichia coli", "test": "Antibacterial activity against Escherichia coli ATCC 25922 assessed as inhibition of bacterial growth by measuring fold increase in MIC compound preincubated at 120 degree C for 1 hr followed by bacterial culture addition and measured after 16 to 18 hrs by TECAN SPARK microplate reader analysis", "type": "functional", "settings": "time 16-18 hrs"}, "Staphylococcus aureus [16]": {"test_system": "Staphylococcus aureus", "test": "Bactericidal activity against Staphylococcus aureus ATCC 29213 assessed as reduction in colony forming units at 1 to 4 times of MIC by time-kill kinetics assay", "type": "functional, organism-based", "settings": "time 15-120 min, TDE = time-dependent effect", "procedure,_shortened": "as §4"}, "Escherichia coli [17]": {"test_system": "Escherichia coli", "test": "Antibacterial activity against Escherichia coli ATCC 25922 assessed as inhibition of bacterial growth by measuring fold increase in MIC measured after 16 to 18 hrs in presence of NaCl by TECAN SPARK microplate reader analysis", "type": "functional", "settings": "time 16-18 hrs", "procedure,_shortened": "as §5"}, "Staphylococcus aureus [18]": {"test_system": "Staphylococcus aureus", "test": "Antibacterial activity against Staphylococcus aureus ATCC 29213 assessed as inhibition of bacterial growth by measuring fold increase in MIC compound preincubated at 80 degree C for 1 hr followed by bacterial culture addition and measured after 16 to 18 hrs by TECAN SPARK microplate reader analysis", "type": "functional", "settings": "time 16-18 hrs"}, "Staphylococcus aureus [19]": {"test_system": "Staphylococcus aureus", "test": "Antibacterial activity against methicillin-resistant Staphylococcus aureus ATCC 43300 assessed as reduction bacterial growth after 16 hrs by TECAN SPARK microplate reader analysis", "type": "functional", "procedure,_shortened": "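Broth microdilution in TSB: single colony grown overnight at 37 °C, diluted 100-fold and grown to mid-log phase. 2-fold serial compound dilutions mixed 1:1 with bacteria at 1 × 10^6 CFU/mL, incubated 16 h at 37 °C, absorbance read at 600 nm. MIC taken as lowest concentration giving complete growth inhibition.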"}, "Staphylococcus aureus [20]": {"test_system": "Staphylococcus aureus", "test": "Antibacterial activity against Staphylococcus aureus ATCC 29213 assessed as reduction bacterial growth after 16 hrs by TECAN SPARK microplate reader analysis", "type": "functional", "procedure,_shortened": "as §2"}},
  "note": "Calls of active or inactive are those of the source. The calls are words filed in the database; no cut-off is given here.",
  "data": [
    {"smiles": "CCCCCCN1C(=O)[C@H](CCCCNC(=N)N)N(Cc2ccc(-c3ccc(CN4C(=O)N(CCCCCC)C(=O)[C@@H]4CCCCNC(=N)N)cc3)cc2)C1=O", "values": [
      {"measurement": "Activity", "setting": "Staphylococcus aureus [1]", "result": "Active"},
      {"measurement": "Activity", "setting": "Staphylococcus aureus [2]", "result": "Dose-Dependent Effect"},
      {"measurement": "Activity", "setting": "Staphylococcus aureus [3]", "result": "Active"},
      {"measurement": "Activity", "setting": "Escherichia coli [4]", "result": "Active"},
      {"measurement": "MIC", "setting": "Klebsiella pneumoniae", "result": 7.81, "unit": "µg/mL"},
      {"measurement": "fold change (FC)", "setting": "Escherichia coli [5]", "result": "~2"},
      {"measurement": "inhibition (INH)", "setting": "Staphylococcus aureus [6]", "result": 100, "unit": "%"},
      {"measurement": "MIC", "setting": "Enterococcus faecalis", "result": 3.91, "unit": "µg/mL"},
      {"measurement": "fold change (FC)", "setting": "Staphylococcus aureus [7]", "result": 1},
      {"measurement": "Activity", "setting": "Escherichia coli [8]", "result": "Active"},
      {"measurement": "MIC", "setting": "Escherichia coli [9]", "result": 3.91, "unit": "µg/mL"},
      {"measurement": "fold change (FC)", "setting": "Escherichia coli [10]", "result": 1},
      {"measurement": "MIC", "setting": "Pseudomonas aeruginosa", "result": 15.6, "unit": "µg/mL"},
      {"measurement": "Ratio", "setting": "Escherichia coli [11]", "result": "<=4"},
      {"measurement": "Activity", "setting": "Escherichia coli [12]", "result": "Dose-Dependent Effect"},
      {"measurement": "Activity", "setting": "Staphylococcus aureus [13]", "result": "Dose-Dependent Effect"},
      {"measurement": "fold change (FC)", "setting": "Escherichia coli [14]", "result": 1},
      {"measurement": "fold change (FC)", "setting": "Escherichia coli [15]", "result": 1},
      {"measurement": "Activity", "setting": "Staphylococcus aureus [16]", "result": "Tde"},
      {"measurement": "fold change (FC)", "setting": "Escherichia coli [17]", "result": 1},
      {"measurement": "fold change (FC)", "setting": "Staphylococcus aureus [18]", "result": 1},
      {"measurement": "MIC", "setting": "Staphylococcus aureus [19]", "result": 7.81, "unit": "µg/mL"},
      {"measurement": "MIC", "setting": "Staphylococcus aureus [20]", "result": 1.95, "unit": "µg/mL"}
    ]}
  ]
}
